Assay results from ChEMBL document CHEMBL4433205, “Dual Pharmacophores Explored via Structure-Activity Relationship (SAR) Matrix: Insights into Potent, Bifunctional Opioid Ligand Design” (J Med Chem, 2019).
Calls of active or inactive are those of the source.

Assays:
[1] = target: Delta-type opioid receptor (Rattus norvegicus) (UniProt P33533); assay: Agonist activity at rat delta opioid receptor expressed in rat C6 cell membranes assessed as stimulation of [35S]GTPgammaS binding incubated for 1 hr relative to DPDPE; assay type: functional
[2] = target: T1, Kappa-type opioid receptor (Homo sapiens, UniProt P41145); assay: Displacement of [3H]diprenorphine from human kappa opioid receptor expressed in CHO cell membranes measured after 1 hr by liquid scintillation counting method
How it was run: (§1)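 Competition with 0.2 nM [3H]-diprenorphine on membranes (20 μg protein/tube) from stably transfected cells in 50 mM Tris-HCl pH 7.4, 1 h at room temperature with shaking; GF/C filtration, three washes, scintillation counting. Nonspecific binding defined with 10 μM naloxone.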

Mus musculus = assay: Antinociceptive activity in C57BL/6 mouse assessed as increase in latency to tail withdrawal up to 10 mg/kg, ip administered at 30 mins interval measured during compound dosing by warm water tail withdrawal assay relative to control; assay type: functional
How it was run: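 Male C57BL/6 mice, 20–30 g, 8–16 weeks. Saline ip, baseline latency 30 min later; then cumulative ip doses 1, 3.2, 10 mg/kg in 5% DMSO/saline at 30 min intervals, latency read 30 min after each. Tail tip (2–3 cm) in 50°C water, 20 s cutoff; expressed as % MPE (MPE = 20 s).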

[3] = target: T2, Delta-type opioid receptor (Rattus norvegicus, UniProt P33533); assay: Agonist activity at rat delta opioid receptor expressed in rat C6 cell membranes assessed as stimulation of [35S]GTPgammaS binding measured after 1 hr; assay type: functional
Mu-type opioid receptor [4] = target: T3, Mu-type opioid receptor (Rattus norvegicus, UniProt P33535); assay: Displacement of [3H]diprenorphine from rat mu opioid receptor expressed in rat C6 cell membranes measured after 1 hr by liquid scintillation counting method; how it was run: as §1
[5] = Lipophilicity, log P of the compound; assay type: physicochemical; conditions: octanol/water
Mu-type opioid receptor [6] = target: T3, Mu-type opioid receptor; assay: Agonist activity at rat mu opioid receptor expressed in rat C6 cell membranes assessed as stimulation of [35S]GTPgammaS binding measured after 1 hr; assay type: functional
How it was run: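 Membranes (10–20 μg protein/tube) from stably transfected cells incubated 1 h at 25°C in 50 mM Tris-HCl, 100 mM NaCl, 5 mM MgCl2, pH 7.4, with 0.1 nM [35S]-GTPγS, 30 μM GDP and varying test concentrations; filtration, scintillation counting.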

[7] = target: T1, Kappa-type opioid receptor; assay: Agonist activity at human kappa opioid receptor expressed in CHO cell membranes assessed as stimulation of [35S]GTPgammaS binding to G protein incubated for 1 hr relative to U69,593; assay type: functional
[8] = target: T1, Kappa-type opioid receptor; assay: Agonist activity at human kappa opioid receptor expressed in CHO cell membranes assessed as stimulation of [35S]GTPgammaS binding measured after 1 hr; assay type: functional
[9] = target: T2, Delta-type opioid receptor; assay: Displacement of [3H]diprenorphine from rat delta opioid receptor expressed in rat C6 cell membranes measured after 1 hr by liquid scintillation counting method
[10] = target: Mu-type opioid receptor (Rattus norvegicus) (UniProt P33535); assay: Agonist activity at rat mu opioid receptor expressed in rat C6 glioma cell membranes assessed as stimulation of [35S]GTPgammaS binding measured after 1 hr relative to DAMGO; assay type: functional
Rattus norvegicus = species on record: Rattus norvegicus; assay: Selectivity ratio of Ki for rat delta opioid receptor expressed in rat C6 cell membranes to Ki for rat mu opioid receptor expressed in rat C6 cell membranes; assay type: cell-based
How it was run: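 Competition binding against 0.2 nM [3H]-diprenorphine, using C6 membranes expressing rat MOR or rat DOR (20 μg protein/tube). Run in 50 mM Tris-HCl pH 7.4, 1 h at room temperature with shaking, then filtration and scintillation counting. Nonspecific binding with 10 μM naloxone.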

Sequence of Delta-type opioid receptor (Rattus norvegicus) (P33533 whole entry): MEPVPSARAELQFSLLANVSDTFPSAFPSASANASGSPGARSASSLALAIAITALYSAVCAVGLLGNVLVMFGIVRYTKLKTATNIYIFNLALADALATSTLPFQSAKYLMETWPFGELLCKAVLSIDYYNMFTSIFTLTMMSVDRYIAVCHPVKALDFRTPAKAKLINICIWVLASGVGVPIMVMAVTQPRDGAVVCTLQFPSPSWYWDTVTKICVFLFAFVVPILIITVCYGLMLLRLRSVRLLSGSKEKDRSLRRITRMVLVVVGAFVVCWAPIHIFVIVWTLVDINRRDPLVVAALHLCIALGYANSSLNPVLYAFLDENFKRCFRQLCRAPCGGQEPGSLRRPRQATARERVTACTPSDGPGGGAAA
T2 sequence (P33533 whole entry): as above
T3 sequence (P33535 whole entry): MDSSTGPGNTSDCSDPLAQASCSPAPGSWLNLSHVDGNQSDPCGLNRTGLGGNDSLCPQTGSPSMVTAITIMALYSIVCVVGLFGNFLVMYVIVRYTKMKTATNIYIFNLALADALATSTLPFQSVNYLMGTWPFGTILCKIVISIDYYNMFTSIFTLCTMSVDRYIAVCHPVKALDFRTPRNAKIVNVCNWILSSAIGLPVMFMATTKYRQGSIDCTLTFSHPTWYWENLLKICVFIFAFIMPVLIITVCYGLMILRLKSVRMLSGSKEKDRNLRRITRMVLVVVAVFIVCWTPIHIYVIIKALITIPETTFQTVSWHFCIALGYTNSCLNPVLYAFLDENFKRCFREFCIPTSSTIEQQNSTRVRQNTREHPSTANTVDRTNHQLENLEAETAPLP
Sequence of Mu-type opioid receptor (Rattus norvegicus) (P33535 whole entry): as above
T1 sequence (P41145 whole entry): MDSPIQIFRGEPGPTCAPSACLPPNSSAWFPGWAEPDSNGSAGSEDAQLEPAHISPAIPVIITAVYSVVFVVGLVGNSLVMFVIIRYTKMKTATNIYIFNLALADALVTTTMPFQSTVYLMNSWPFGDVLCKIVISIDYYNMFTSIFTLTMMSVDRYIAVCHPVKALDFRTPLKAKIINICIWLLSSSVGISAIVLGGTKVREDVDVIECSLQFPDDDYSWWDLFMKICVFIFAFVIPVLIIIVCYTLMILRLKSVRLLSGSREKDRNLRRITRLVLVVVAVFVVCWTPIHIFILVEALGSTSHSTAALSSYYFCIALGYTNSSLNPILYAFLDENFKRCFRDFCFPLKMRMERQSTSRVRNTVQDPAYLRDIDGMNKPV

| SMILES | Efficacy [1] | Ki [2] [nM] | MPE (Mus musculus) | EC50 ([3]; c6) | Ki (Mu-type opioid receptor [4]) [nM] | logP [5] | EC50 (Mu-type opioid receptor [6]) [nM] | Efficacy [7] | EC50 ([8]; cho) | Ki [9] [nM] | Efficacy [10] [%] | Ratio Ki (Rattus norvegicus) | EC50 ([3]; read-out: EC50) [nM] | EC50 ([8]; read-out: EC50) [nM] |
| --- | --- | --- | --- | --- | --- | --- | --- | --- | --- | --- | --- | --- | --- | --- |
| Cc1cc(O)cc(C)c1C[C@H](N)C(=O)N[C@@H]1CCN(C(=O)C2CC2)c2ccc(CN3CCc4ccccc4C3)cc21.O=C(O)C(F)(F)F | inactive | 40 | 60% | Not Active | 0.12 | 3.8 | 0.52 | inactive | Not Active | 0.88 | 95 | 7 | – | – |
| CC(=O)N1CC[C@@H](NC(=O)[C@@H](N)Cc2c(C)cc(O)cc2C)c2cc(Cc3ccc4c(c3)OCCO4)ccc21.O=C(O)C(F)(F)F | inactive | 142 | 75% | Not Active | 0.38 | 3.1 | 13 | inactive | Not Active | 0.83 | 45 | 2 | – | – |
| Cc1cc(O)cc(C)c1C[C@H](N)C(=O)N[C@@H]1CCNc2ccc(Cc3ccc4c(c3)OCCO4)cc21.O=C(O)C(F)(F)F | inactive | – | inactive | Not Active | – | 3.5 | 7.3 | inactive | Not Active | – | 88 | 16 | – | – |
| CC(=O)N1CC[C@@H](NC(=O)[C@@H](N)Cc2c(C)cc(O)cc2C)c2cc(Cc3cnc4ccccc4c3)ccc21.O=C(O)C(F)(F)F | 35% | 53 | 60% | – | 0.15 | 3.2 | 1.1 | inactive | Not Active | 0.2 | 76 | 1 | 5.8 | – |
| Cc1cc(O)cc(C)c1C[C@H](N)C(=O)N[C@@H]1CCN(C(=O)C2CC2)c2ccc(Cc3ccc4ccccc4c3)cc21 | 32% | 117 | inactive | – | 0.05 | 5.1 | 0.42 | 38% | – | 0.37 | 85 | 7 | 1.9 | > 500 |
| CC(=O)N1CC[C@@H](NC(=O)[C@@H](N)Cc2c(C)cc(O)cc2C)c2cc(Cc3ccc4ccccc4c3)ccc21 | – | – | – | – | – | 4.5 | – | – | – | – | – | – | – | – |
| Cc1cc(O)cc(C)c1C[C@H](N)C(=O)N[C@@H]1CCNc2ccc(CN3CCc4ccccc4C3)cc21.O=C(O)C(F)(F)F | inactive | 2.2 | inactive | Not Active | 0.03 | 3.7 | 0.4 | 25% | – | 3.1 | 105 | – | – | 90 |
| Cc1cc(O)cc(C)c1C[C@H](N)C(=O)N[C@@H]1CCN(C(=O)c2ccccc2)c2ccc(Cc3cnc4ccccc4c3)cc21.O=C(O)C(F)(F)F | – | 100 | 100% | Not Active | 0.04 | – | 1 | inactive | Not Active | 0.74 | 43 | – | – | – |
| Cc1cc(O)cc(C)c1C[C@H](N)C(=O)N[C@@H]1CCN(S(C)(=O)=O)c2ccc(Cc3ccc4ccccc4c3)cc21.O=C(O)C(F)(F)F | inactive | 27 | inactive | Not Active | 0.04 | 4.4 | 0.23 | inactive | Not Active | 0.95 | 102 | 24 | – | – |
| Cc1cc(O)cc(C)c1C[C@H](N)C(=O)N[C@@H]1CCN(C(=O)c2ccccc2)c2ccc(Cc3ccccc3)cc21 | – | – | – | – | – | 4.6 | – | – | – | – | – | – | – | – |
| Cc1cc(O)cc(C)c1C[C@H](N)C(=O)N[C@@H]1CCN(C(=O)c2ccccc2)c2ccc(Cc3cc4ccccc4o3)cc21.O=C(O)C(F)(F)F | inactive | 100 | inactive | Not Active | 0.35 | 5.2 | 12 | inactive | Not Active | 0.64 | 58 to 64 | 2 | – | – |
| Cc1cc(O)cc(C)c1C[C@H](N)C(=O)N[C@@H]1CCN(C(=O)C2CC2)c2ccc(Cc3cc4ccccc4o3)cc21.O=C(O)C(F)(F)F | 52% | 98 | inactive | – | 0.05 | 4.5 | 0.9 | inactive | Not Active | 0.26 | 89 | – | 3.7 | – |
| Cc1cc(O)cc(C)c1C[C@H](N)C(=O)N[C@@H]1CCNc2ccc(Cc3cc4ccccc4o3)cc21.O=C(O)C(F)(F)F | inactive | 40 | 50% | Not Active | – | 4.3 | 1.1 | inactive | Not Active | 5 | 98 | 44 | – | – |
| CC(=O)N1CC[C@@H](NC(=O)[C@@H](N)Cc2c(C)cc(O)cc2C)c2cc(Cc3cc4ccccc4o3)ccc21 | 30% | 58 | inactive | – | 0.12 | 3.9 | 1.9 | 33% | – | 0.73 | 86 | 6 | 1.6 | > 500 |
| Cc1cc(O)cc(C)c1C[C@H](N)C(=O)N[C@@H]1CCNc2ccc(Cc3cnc4ccccc4c3)cc21.O=C(O)C(F)(F)F | inactive | 16 | inactive | Not Active | 0.1 | 3.7 | 2.2 | inactive | Not Active | 1.5 | 84 | 15 | – | – |
| CC(=O)N1CC[C@@H](NC(=O)[C@@H](N)Cc2c(C)cc(O)cc2C)c2cc(Cc3ccccc3)ccc21 | – | – | – | – | – | 3.4 | – | – | – | – | – | – | – | – |
| Cc1cc(O)cc(C)c1C[C@H](N)C(=O)N[C@@H]1CCN(S(C)(=O)=O)c2ccc(Cc3cc4ccccc4o3)cc21.O=C(O)C(F)(F)F | inactive | 8 | inactive | Not Active | 0.05 | 3.8 | 0.34 | 61% | – | 1 | 102 | 20 | – | > 500 |
| Cc1cc(O)cc(C)c1C[C@H](N)C(=O)N[C@@H]1CCN(C(=O)C2CC2)c2ccc(Cc3cnc4ccccc4c3)cc21.O=C(O)C(F)(F)F | 84% | 84 | inactive | – | 0.05 | 3.8 | 0.34 | inactive | Not Active | 0.08 | 47 | 2 | 0.71 | – |
| Cc1cc(O)cc(C)c1C[C@H](N)C(=O)N[C@@H]1CCN(S(C)(=O)=O)c2ccc(Cc3ccc4c(c3)OCCO4)cc21.O=C(O)C(F)(F)F | inactive | 46 | 70% | Not Active | 0.07 | 3 | 9 | 39% | – | 1.5 | 47 | 21 | – | > 500 |
| Cc1cc(O)cc(C)c1C[C@H](N)C(=O)N[C@@H]1CCNc2ccc(Cc3ccc4ccccc4c3)cc21 | – | – | – | – | – | 4.9 | – | – | – | – | – | – | – | – |
| Cc1cc(O)cc(C)c1C[C@H](N)C(=O)N[C@@H]1CCN(C(=O)C2CC2)c2ccc(Cc3ccccc3)cc21 | – | – | – | – | – | 3.9 | – | – | – | – | – | – | – | – |
